Starred links: 1 amine or outer side, 2 acyl side, 3 side chain; linkers in the order of their positions; H or OH if unused. Non-standard residues stand in square brackets, D forms with d. Residues, ends and D or L forms follow the SMILES beside them. *: point of attachment. Desaminohistidyl = O=C(CCc1c[nH]cn1)*; NHCH2CHPh2 = c1ccc(C(CN*)c2ccccc2)cc1; NHCHPh2 = c1ccc(C(N*)c2ccccc2)cc1; pNA = O=[N+]([O-])c1ccc(N*)cc1; NHPhenethyl = c1ccc(CCN*)cc1; Suc = O=C(CCC(=O)[*:2])[*:1]; Isovaleryl = CC(C)CC(=O)*; Ac5c = NC1(C(=O)O)CCCC1; Api = NC1(C(=O)O)CCNCC1; Aib = CC(C)(N)C(=O)O; NHBn = c1ccc(CN*)cc1

The results in this text go back to ChEMBL document CHEMBL1132932, “Design of a Gag pentapeptide analogue that binds human cyclophilin A more efficiently than the entire capsid protein: new insights for the development of novel anti-HIV-1 drugs” (J Med Chem, 2000).

The target of assay [1] is T1, Peptidyl-prolyl cis-trans isomerase A (Homo sapiens, UniProt P62937). Kind of assay: 50% inhibitory concentration of competitive binding against human Peptidyl-prolyl isomerase activity using uncoupled assay. Put shortly:
(§1)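 Recombinant human hCyp-18 (expressed in E. coli M15, ion-exchange purified), 16 nM in 35 mM Hepes pH 7.8, preincubated 2 min with peptides added from DMSO stocks (100 µM to 100 mM). Substrate Suc-Ala-Ala-Pro-Phe-DFA in TFE/0.47 M LiCl added to a final 200 µM. Uncoupled cis/trans isomerization followed by absorbance at 246 nm, 10 °C, over 6 min. Pseudo-first-order k_obs taken from 0.05–0.5 min data, activity expressed relative to uncatalyzed rate, n = 2.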
Target sequence in this assay (P62937 whole entry): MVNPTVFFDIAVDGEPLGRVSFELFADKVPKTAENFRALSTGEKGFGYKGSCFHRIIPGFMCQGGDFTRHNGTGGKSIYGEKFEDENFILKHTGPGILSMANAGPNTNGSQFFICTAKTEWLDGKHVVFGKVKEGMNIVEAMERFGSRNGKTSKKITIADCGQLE

In assay [2] the target is T1, Peptidyl-prolyl cis-trans isomerase A. Kind of assay: % inhibition of competitive binding, at 500 uM, against hCyp-18 PPIase activity using uncoupled assay.
Target sequence in this assay (P62937 whole entry, looked up): as the sequence (P62937 whole entry) above
Assay [3] has the same target. As to the kind of experiment: % inhibition of competitive binding, at 500 uM, against human Peptidyl-prolyl isomerase. Put shortly:
as §1
Target sequence in this assay (P62937 whole entry, looked up): as the sequence (P62937 whole entry) above

For assay [4] the target is unchanged. As to the kind of experiment: % inhibition of competitive binding, at 500 uM, against human Peptidyl-prolyl isomerase activity using uncoupled assay.
Target sequence in this assay (P62937 whole entry, looked up): as the sequence (P62937 whole entry) above

Broadly, the IC50 is the concentration that inhibits the measured activity by half. The compound `CC(=O)N[C@H](C(=O)N[C@@H](Cc1cnc[nH]1)C(=O)N[C@@H](C)C(=O)NCC(=O)N1CCC[C@H]1C(=O)N[C@@H](CCC(N)=O)C(=O)N[C@@H](C)C(N)=O)C(C)C` showed an IC50 in assay [1] of 1300 µM.
What is called inhibition is how much of the control response was suppressed. A high value points to strong suppression. `C[C@H](NC(=O)CCC(=O)O)C(=O)N[C@@H](C)C(=O)N1CCC[C@H]1C(=O)N[C@@H](Cc1ccccc1)C(=O)Nc1ccc([N+](=O)[O-])cc1` (Suc-AAPF-pNA) came in with an inhibition in assay [2] of 38%.
`CC(=O)N[C@H](C(=O)N[C@@H](Cc1c[nH]cn1)C(=O)N[C@@H](C)C(=O)NCC(=O)N1CCC[C@H]1C(=O)NCC(=O)N[C@@H](C)C(N)=O)C(C)C` had a half-maximal inhibitory concentration (IC50) in assay [1] of 2800 µM.
In assay [3], `CC(C)CC(=O)N[C@@H](Cc1c[nH]cn1)C(=O)N[C@@H](C)C(=O)NCC(=O)N1CCC[C@H]1C(=O)NC1(C(=O)NCc2ccccc2)CCCC1` (Isovaleryl-HAGP[Ac5c]-NHBn) came in with an inhibition of 57%.
`CC(=O)N[C@H](C(=O)N[C@@H](Cc1cnc[nH]1)C(=O)N[C@@H](C)C(=O)NCC(=O)N1CCC[C@H]1C(=O)N[C@H](C(=O)N[C@@H](C)C(N)=O)C(C)C)C(C)C` came in with a half-inhibitory concentration (IC50) in assay [1] of 1500 µM.
Turning to `CC[C@H](C)[C@H](NC(=O)[C@@H]1CCCN1C(=O)CNC(=O)[C@H](C)NC(=O)[C@H](Cc1c[nH]cn1)NC(=O)[C@@H](NC(C)=O)C(C)C)C(=O)NCC(c1ccccc1)c1ccccc1` (Ac-VHAGPI-NHCH2CHPh2), in assay [2], the inhibition amounted to 54%.
In assay [1], `CC[C@H](C)[C@H](NC(=O)[C@@H]1CCCN1C(=O)CNC(=O)C(C)(C)NC(=O)[C@H](Cc1c[nH]cn1)NC(=O)[C@@H](NC(C)=O)C(C)C)C(=O)N[C@@H](C)C(N)=O` registered a 50% inhibitory concentration (IC50) of 760 µM.
Consider `CC[C@H](C)[C@H](NC(=O)[C@@H]1CCCN1C(=O)CNC(=O)[C@H](C)NC(=O)[C@H](Cc1c[nH]cn1)NC(=O)CC(C)C)C(=O)NCc1ccccc1` (Isovaleryl-HAGPI-NHBn), for which, in assay [3], the inhibition amounted to 99%.
The compound `CC(=O)N[C@H](C(=O)N[C@@H](Cc1c[nH]cn1)C(=O)N[C@@H](C)C(=O)NCC(=O)N1CCC[C@H]1C(=O)N[C@H](C(=O)N[C@H](C)C(N)=O)C(C)C)C(C)C` showed an inhibition in assay [3] of 31%.
The same measure, in the same setting: as for `CC[C@H](C)[C@H](NC(=O)[C@@H]1CCCN1C(=O)CNC(=O)[C@H](C)NC(=O)CCc1c[nH]cn1)C(=O)N[C@H](C)C(N)=O`, the figure is 20%.
As for `CC(=O)N[C@H](C(=O)N[C@@H](Cc1c[nH]cn1)C(=O)N[C@@H](C)C(=O)NCC(=O)N1CCC[C@H]1C(=O)N[C@H](C(=O)N[C@H](C)C(N)=O)c1ccccc1)C(C)C`, the inhibition in assay [3] was found to be 43%. This compound yielded an IC50 in assay [1] of 820 µM.
With Ac-VQAGPIA-NH2, the IC50 in assay [1] was 2500 µM.
Turning to `CC[C@@H](C)[C@@H](NC(=O)[C@@H]1CCCN1C(=O)CNC(=O)[C@H](C)NC(=O)[C@H](Cc1c[nH]cn1)NC(=O)[C@@H](NC(C)=O)C(C)C)C(=O)N[C@H](C)C(N)=O`, in assay [3], the inhibition was 19%.
In assay [4], `CC(=O)N[C@H](C(=O)N[C@@H](Cc1c[nH]cn1)C(=O)N[C@@H](C)C(=O)NCC(=O)N1CCC[C@H]1C(=O)NC1(C(=O)N[C@@H](C)C(N)=O)CCCC1)C(C)C` (Ac-VHAGP[Ac5c]A-NH2) gave an inhibition of 52%.
Regarding `CC(=O)N[C@H](C(=O)N[C@@H](Cc1c[nH]cn1)C(=O)N[C@@H](C)C(=O)NCC(=O)N1CCC[C@H]1C(=O)N[C@@H](CCC(N)=O)C(=O)N[C@H](C)C(N)=O)C(C)C`, the inhibition in assay [3] came out at 15%.
For the compound `CC[C@H](C)[C@H](NC(=O)[C@@H]1CCCN1C(=O)CNC(=O)C(C)(C)NC(=O)[C@H](Cc1cnc[nH]1)NC(=O)CC(C)C)C(=O)NCc1ccccc1` (Isovaleryl-H[Aib]GPI-NHBn), the 50% inhibitory concentration (IC50) in assay [1] is greater than 10000 µM.
Same read-out and setting: for `CC(=O)N[C@H](C(=O)N[C@@H](Cc1cnc[nH]1)C(=O)N[C@@H](C)C(=O)NCC(=O)N1CCC[C@H]1C(=O)N[C@@H](C(=O)N[C@H](C)C(N)=O)c1ccccc1)C(C)C` the value was 970 µM; for `CC[C@H](C)[C@H](NC(=O)[C@@H]1CCCN1C(=O)CNC(=O)[C@H](C)NC(=O)[C@H](Cc1cnc[nH]1)NC(=O)CC(C)C)C(=O)NCc1ccccc1` (Isovaleryl-HAGPI-NHBn), 6 µM.
As to `CC[C@H](C)[C@H](NC(=O)[C@@H]1CCCN1C(=O)CNC(=O)[C@H](C)NC(=O)[C@@H](N)Cc1c[nH]cn1)C(=O)N[C@H](C)C(=O)O`, the inhibition in assay [3] worked out at 15%.
Turning to `CC[C@H](C)[C@H](NC(=O)[C@@H]1CCCN1C(=O)CNC(=O)[C@H](C)NC(=O)[C@H](Cc1c[nH]cn1)NC(C)=O)C(=O)NCc1ccccc1` (Ac-HAGPI-NHBn), the inhibition in assay [3] came out at 55%. The compound further gave a 50% inhibitory concentration (IC50) in assay [1] of 280 µM.
On to `CC[C@H](C)[C@H](NC(=O)[C@@H]1CCCN1C(=O)CNC(=O)[C@H](C)NC(=O)[C@H](Cc1c[nH]cn1)NC(=O)[C@@H](N)C(C)C)C(=O)NCc1ccccc1` (H-VHAGPI-NHBn), for which, in assay [3], the inhibition turned out to be 59%.
The compound `CC(=O)N[C@H](C(=O)N[C@@H](Cc1c[nH]cn1)C(=O)N[C@@H](C)C(=O)NCC(=O)N1CCC[C@H]1C(=O)NC1(C(=O)N[C@@H](C)C(N)=O)CCNCC1)C(C)C` (Ac-VHAGP[Api]A-NH2) yielded a half-inhibitory concentration (IC50) in assay [1] greater than 10000 µM.
The same measure, in the same setting: for `CC(=O)N[C@H](C(=O)N[C@@H](Cc1c[nH]cn1)C(=O)N[C@@H](C)C(=O)NCC(=O)N1CCC[C@H]1C(=O)NC(C)(C)C(=O)N[C@@H](C)C(N)=O)C(C)C` (Ac-VHAGP[Aib]A-NH2) the value was greater than 10000 µM.
In the case of `CC[C@H](C)[C@H](NC(=O)[C@@H]1CCCN1C(=O)CNC(=O)[C@H](C)NC(=O)[C@H](Cc1cnc[nH]1)NC(=O)[C@@H](NC(C)=O)C(C)C)C(=O)N[C@@H](C)C(N)=O`, the 50% inhibitory concentration (IC50) in assay [1] worked out at 850 µM.
In assay [2], `CC[C@H](C)[C@H](NC(=O)[C@@H]1CCCN1C(=O)CNC(=O)[C@H](C)NC(=O)[C@H](Cc1c[nH]cn1)NC(=O)[C@@H](NC(C)=O)C(C)C)C(=O)NCCc1ccccc1` (Ac-VHAGPI-NHPhenethyl) showed an inhibition of 55%.
In turn, `CC(=O)N[C@H](C(=O)N[C@@H](Cc1c[nH]cn1)C(=O)N[C@@H](C)C(=O)NCC(=O)N1CCC[C@H]1C(=O)NCC(=O)N[C@H](C)C(N)=O)C(C)C` gave an inhibition in assay [3] of 28%.
For `CC(C)CC(=O)N[C@@H](Cc1c[nH]cn1)C(=O)NC(C)(C)C(=O)NCC(=O)N1CCC[C@H]1C(=O)NC1(C(=O)NCc2ccccc2)CCCC1` (Isovaleryl-H[Aib]GP[Ac5c]-NHBn), in assay [3], the inhibition stood at 50%. Moreover, the 50% inhibitory concentration (IC50) in assay [1] was determined as 500 µM.
For `CC[C@H](C)[C@H](NC(=O)[C@@H]1CCCN1C(=O)CNC(=O)[C@H](C)NC(=O)[C@H](Cc1c[nH]cn1)NC(=O)[C@@H](NC(=O)CCC(=O)O)C(C)C)C(=O)N[C@@H](C)C(N)=O` (Suc-VHAGPIA-NH2) the same measures were 13% and 1000 µM.
`CC[C@H](C)[C@H](NC(=O)[C@@H]1CCCN1C(=O)CNC(=O)[C@H](C)NC(=O)[C@H](Cc1c[nH]cn1)NC(=O)[C@@H](NC(C)=O)C(C)C)C(=O)NCc1ccccc1` (Ac-VHAGPI-NHBn) came in with an inhibition in assay [3] of 88%. This compound returned a concentration for half-maximal inhibition (IC50) in assay [1] of 115 µM.
In assay [3], `CC[C@@H](C)[C@@H](NC(=O)[C@@H]1CCCN1C(=O)CNC(=O)C(C)(C)NC(=O)[C@H](Cc1c[nH]cn1)NC(=O)[C@@H](NC(C)=O)C(C)C)C(=O)N[C@H](C)C(N)=O` had an inhibition of 45%.
For `CC(=O)N[C@H](C(=O)N[C@@H](Cc1cnc[nH]1)C(=O)N[C@@H](C)C(=O)NCC(=O)N1CCC[C@H]1C(=O)NC1(C(=O)N[C@@H](C)C(N)=O)CCCC1)C(C)C` (Ac-VHAGP[Ac5c]A-NH2), the IC50 in assay [1] is 680 µM.
For `CC[C@H](C)[C@H](NC(=O)[C@@H]1CCCN1C(=O)CNC(=O)[C@H](C)NC(=O)[C@H](Cc1c[nH]cn1)NC(=O)[C@@H](N)C(C)C)C(=O)N[C@@H](C)C(N)=O`, the concentration for half-maximal inhibition (IC50) in assay [1] was found to be 2100 µM.
`CC(=O)N[C@H](C(=O)N[C@@H](Cc1c[nH]cn1)C(=O)N[C@@H](C)C(=O)NCC(=O)N1CCC[C@H]1C(=O)N[C@@H](C(=O)N[C@H](C)C(N)=O)c1ccccc1)C(C)C` gave an inhibition in assay [3] of 37%.
`CC[C@H](C)[C@H](NC(=O)[C@@H]1CCCN1C(=O)CNC(=O)[C@H](C)NC(=O)CCc1cnc[nH]1)C(=O)NCc1ccccc1` (Desaminohistidyl-AGPI-NHBn): in assay [1], the IC50 is greater than 10000 µM.
In assay [3], `CC[C@H](C)[C@H](NC(=O)[C@@H]1CCCN1C(=O)CNC(=O)[C@H](C)NC(=O)[C@H](Cc1c[nH]cn1)NC(=O)[C@@H](N)C(C)C)C(=O)N[C@H](C)C(N)=O` came in with an inhibition of 11%.
With `CC[C@H](C)[C@H](NC(=O)[C@@H]1CCCN1C(=O)CNC(=O)[C@H](C)NC(=O)[C@H](Cc1c[nH]cn1)NC(=O)CC(C)C)C(=O)N[C@H](C)C(N)=O`, the inhibition in assay [3] was determined as 76%.
Consider `CC[C@H](C)[C@H](NC(=O)[C@@H]1CCCN1C(=O)CNC(=O)[C@H](C)NC(=O)[C@H](Cc1c[nH]cn1)NC(=O)[C@@H](NC(C)=O)C(C)C)C(=O)NC(c1ccccc1)c1ccccc1` (Ac-VHAGPI-NHCHPh2), for which the inhibition in assay [3] stood at 38%. Further, the half-inhibitory concentration (IC50) in assay [1] is 1500 µM.
Turning to `CC(C)CC(=O)N[C@@H](Cc1cnc[nH]1)C(=O)N[C@@H](C)C(=O)NCC(=O)N1CCC[C@H]1C(=O)NC1(C(=O)NCc2ccccc2)CCCC1` (Isovaleryl-HAGP[Ac5c]-NHBn), the IC50 in assay [1] was determined as 90 µM. In other words, the double-digit micromolar range.
In assay [1], `CC[C@H](C)[C@H](NC(=O)[C@@H]1CCCN1C(=O)CNC(=O)[C@H](C)NC(=O)[C@H](Cc1cnc[nH]1)NC(=O)[C@@H](N)C(C)C)C(=O)NCc1ccccc1` (H-VHAGPI-NHBn) gave a 50% inhibitory concentration (IC50) of 260 µM.
